Laboratory results from ChEMBL document CHEMBL2021854, “2-Aminopyrimidine based 4-aminoquinoline anti-plasmodial agents. Synthesis, biological activity, structure-activity relationship and mode of action studies” (Eur J Med Chem, 2012).

Tested on: Plasmodium falciparum
Assay: Antiplasmodial activity chloroquine-sensitive Plasmodium falciparum 3D7 infected in human A+ erythrocytes assessed as inhibition of [3H]-hypoxanthine incorporation after 24 hrs by scintillation counting
Format: functional, organism-based
Details: not given

Row | SMILES | IC50
1 | CCOC(=O)c1c(C)nc(NCCNc2ccnc3cc(Cl)ccc23)nc1-c1ccccc1 | 21.7 nM

Tested on: Plasmodium falciparum
Assay: Antiplasmodial activity chloroquine-resistant Plasmodium falciparum K1 infected in human A+ erythrocytes assessed as inhibition of [3H]-hypoxanthine incorporation after 24 hrs by scintillation counting
Format: functional, organism-based
Details: not given

Row | SMILES | IC50
2 | CCOC(=O)c1c(C)nc(NCCNc2ccnc3cc(Cl)ccc23)nc1-c1ccccc1 | 139 nM

Tested on: Plasmodium falciparum
Assay: Resistant factor, ratio of IC50 for chloroquine-resistant Plasmodium falciparum K1 to IC50 for chloroquine-sensitive Plasmodium falciparum 3D7
Format: functional
Details: not given
Method in brief: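 Resistance factor computed as IC50 against K1 divided by IC50 against 3D7, both from the [3H]hypoxanthine incorporation assay.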

Row | SMILES | Ratio IC50
3 | CCOC(=O)c1c(C)nc(NCCNc2ccnc3cc(Cl)ccc23)nc1-c1ccccc1 | 6.43

Tested on: MDCK
Assay: Cytotoxicity against MDCK cells assessed as cell viability by colorimetric formazan-based MTS assay
Parameters: species or system Canis lupus familiaris
Details: dog, mdck
Method in brief: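 Cytotoxicity on MDCK cells; 50% cytotoxic concentration from cell viability measured by colorimetric formazan-based MTS assay.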

Row | SMILES | CC50
4 | CCOC(=O)c1c(C)nc(NCCNc2ccnc3cc(Cl)ccc23)nc1-c1ccccc1 | 1400 nM

Tested on: not listed separately
Assay: Cytotoxicity against MDCK cells assessed as minimum compound concentration required to causes microscopically detectable alteration of normal cell morphology
Format: cell-based, Canis lupus familiaris
Details: dog
Method in brief: (§1)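 Confluent, non-proliferating cell cultures were exposed to the compounds. The endpoint was the minimum concentration producing a microscopically detectable alteration of normal cell morphology.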

Row | SMILES | MCC
5 | CCOC(=O)c1c(C)nc(NCCNc2ccnc3cc(Cl)ccc23)nc1-c1ccccc1 | 800 nM

Tested on: not listed separately
Assay: Selectivity index, ratio of CC50 for MDCK cells to IC50 for chloroquine-resistant Plasmodium falciparum K1
Format: functional
Details: not given
Method in brief: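 Selectivity index computed as MTS-based CC50 on MDCK cells divided by IC50 against P. falciparum K1.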

Row | SMILES | Ratio CC50/IC50
6 | CCOC(=O)c1c(C)nc(NCCNc2ccnc3cc(Cl)ccc23)nc1-c1ccccc1 | 10.04

Tested on: not listed separately
Assay: Cytotoxicity against african green monkey Vero cells assessed as minimum compound concentration required to causes microscopically detectable alteration of normal cell morphology
Format: cell-based
Details: chlorocebus sabaeus
Method in brief: as §1

Row | SMILES | MCC
7 | CCOC(=O)c1c(C)nc(NCCNc2ccnc3cc(Cl)ccc23)nc1-c1ccccc1 | 20 µM

Tested on: Human respirovirus 3
Assay: Antiviral activity against Parainfluenza-3 virus infected in african green monkey Vero cells assessed as inhibition of virus-induced cytopathogenicity after 4 days
Format: functional, organism-based
Details: Human respirovirus 3, Vero, 96 h
Method in brief: (§2)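 Confluent HEL, Vero or HeLa monolayers were inoculated with 100 CCID50 of virus in the presence of varying concentrations of compound. Cytopathicity was scored when it reached completion in untreated, virus-infected control cultures.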

Row | SMILES | EC50
8 | CCOC(=O)c1c(C)nc(NCCNc2ccnc3cc(Cl)ccc23)nc1-c1ccccc1 | > 4 µM

Tested on: Mammalian orthoreovirus 1
Assay: Antiviral activity against Reovirus-1 infected in african green monkey Vero cells assessed as inhibition of virus-induced cytopathogenicity after 4 days
Format: functional, organism-based
Details: Mammalian orthoreovirus 1, Vero, 96 h
Method in brief: as §2

Row | SMILES | EC50
9 | CCOC(=O)c1c(C)nc(NCCNc2ccnc3cc(Cl)ccc23)nc1-c1ccccc1 | > 4 µM

Tested on: Sindbis virus
Assay: Antiviral activity against Sindbis virus infected in african green monkey Vero cells assessed as inhibition of virus-induced cytopathogenicity after 4 days
Format: functional, organism-based
Details: 96 h
Method in brief: as §2

Row | SMILES | EC50
10 | CCOC(=O)c1c(C)nc(NCCNc2ccnc3cc(Cl)ccc23)nc1-c1ccccc1 | > 4 µM

Tested on: Coxsackievirus B4
Assay: Antiviral activity against Coxsackie virus B4 infected in african green monkey Vero cells assessed as inhibition of virus-induced cytopathogenicity after 4 days
Format: functional, organism-based
Details: Enterovirus B, 96 h
Method in brief: as §2

Row | SMILES | EC50
11 | CCOC(=O)c1c(C)nc(NCCNc2ccnc3cc(Cl)ccc23)nc1-c1ccccc1 | > 4 µM

Tested on: Punta Toro virus
Assay: Antiviral activity against Punta Toro virus infected in african green monkey Vero cells assessed as inhibition of virus-induced cytopathogenicity after 4 days
Format: functional, organism-based
Details: 96 h
Method in brief: as §2

Row | SMILES | EC50
12 | CCOC(=O)c1c(C)nc(NCCNc2ccnc3cc(Cl)ccc23)nc1-c1ccccc1 | > 4 µM

Tested on: Human alphaherpesvirus 1
Assay: Antiviral activity against HSV1 KOS infected in HEL cells assessed as inhibition of virus-induced cytopathogenicity after 4 days
Format: functional, organism-based
Details: Human alphaherpesvirus 1, KOS, 96 h
Method in brief: (§3)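 Confluent HEL or HeLa monolayers infected with 100 CCID50 of virus in the presence of varying compound concentrations.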

Row | SMILES | EC50
13 | CCOC(=O)c1c(C)nc(NCCNc2ccnc3cc(Cl)ccc23)nc1-c1ccccc1 | > 4 µM

Tested on: Human alphaherpesvirus 2
Assay: Antiviral activity against HSV2 G infected in HEL cells assessed as inhibition of virus-induced cytopathogenicity after 4 days
Format: functional, organism-based
Details: Human alphaherpesvirus 2, strain G, 96 h
Method in brief: as §2

Row | SMILES | EC50
14 | CCOC(=O)c1c(C)nc(NCCNc2ccnc3cc(Cl)ccc23)nc1-c1ccccc1 | > 4 µM

Tested on: Vesicular stomatitis virus
Assay: Antiviral activity against Vesicular stomatitis virus infected in HEL cells assessed as inhibition of virus-induced cytopathogenicity after 4 days
Format: functional, organism-based
Details: 96 h
Method in brief: as §3

Row | SMILES | EC50
15 | CCOC(=O)c1c(C)nc(NCCNc2ccnc3cc(Cl)ccc23)nc1-c1ccccc1 | > 4 µM

Tested on: Human alphaherpesvirus 1
Assay: Antiviral activity against thymidine kinase-deficient acyclovir-resistant HSV1 KOS infected in HEL cells assessed as inhibition of virus-induced cytopathogenicity after 4 days
Format: functional, organism-based
Details: Human alphaherpesvirus 1, KOS, 96 h
Method in brief: as §3

Row | SMILES | EC50
16 | CCOC(=O)c1c(C)nc(NCCNc2ccnc3cc(Cl)ccc23)nc1-c1ccccc1 | > 4 µM

Tested on: not listed separately
Assay: Cytotoxicity against human HEL cells assessed as minimum compound concentration required to causes microscopically detectable alteration of normal cell morphology
Format: cell-based
Details: not given
Method in brief: as §1

Row | SMILES | MCC
17 | CCOC(=O)c1c(C)nc(NCCNc2ccnc3cc(Cl)ccc23)nc1-c1ccccc1 | 20 µM

Tested on: not listed separately
Assay: Cytotoxicity against human HeLa cells assessed as minimum compound concentration required to causes microscopically detectable alteration of normal cell morphology
Format: cell-based
Details: not given
Method in brief: as §1

Row | SMILES | MCC
18 | CCOC(=O)c1c(C)nc(NCCNc2ccnc3cc(Cl)ccc23)nc1-c1ccccc1 | 20 µM

Tested on: Vesicular stomatitis virus
Assay: Antiviral activity against Vesicular stomatitis virus infected in HeLa cells assessed as inhibition of virus-induced cytopathogenicity after 4 days
Format: functional, organism-based
Details: 96 h
Method in brief: as §3

Row | SMILES | EC50
19 | CCOC(=O)c1c(C)nc(NCCNc2ccnc3cc(Cl)ccc23)nc1-c1ccccc1 | > 4 µM
